A selection: hits, their analogues and other compounds. The true share with any hit is near 2.6%.
T cell HTS: T cell immune modulation candidate; AID 2052; response (vesicle binding), % at 7 µM; 2C CD8+ T cell-vesicle binding, flow cytometry; hits give low values; actives 0.068% (n = 330,000);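 active means response, share of CD8 T cells binding vesicles, and their 90th percentile fluorescence all below set limits, cut at about 80% in these data, passing the limit was not always enough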;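 further: values below 100% mean blocked vesicle binding to the CD8+ T cells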
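Assay system – 2C mouse CD8+ T cells · Also added – QL9-loaded Drosophila micro-vesicles · Timing – Cell–vesicle co-incubation 1.5 h at 37 °C, staining 20 min on ice · Signal – flow cytometry of vesicle-bound cells · Measure – percent CD8+ FL2 mean versus row control · Controls – Peptide-free naked vesicles (low) and QL9 vesicles with 0.7% DMSO vehicle (high)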
MC4R antagonist: blocks human MC4R cAMP signaling. P32245. MC4R-expressing cells, MTII-stimulated cAMP, LANCE TR-FRET. inhibition, % at 6.5 µM. actives 0.48% (n = 360,000);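 active means inhibition above its plate's cutoff, the mean of tested wells on that plate plus 3 SD, cut at about 29% in these data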;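 further: 0% = Melanotan II alone and 100% = Melanotan II plus saturating MCL0020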
Target sequence (P32245 whole entry, looked up): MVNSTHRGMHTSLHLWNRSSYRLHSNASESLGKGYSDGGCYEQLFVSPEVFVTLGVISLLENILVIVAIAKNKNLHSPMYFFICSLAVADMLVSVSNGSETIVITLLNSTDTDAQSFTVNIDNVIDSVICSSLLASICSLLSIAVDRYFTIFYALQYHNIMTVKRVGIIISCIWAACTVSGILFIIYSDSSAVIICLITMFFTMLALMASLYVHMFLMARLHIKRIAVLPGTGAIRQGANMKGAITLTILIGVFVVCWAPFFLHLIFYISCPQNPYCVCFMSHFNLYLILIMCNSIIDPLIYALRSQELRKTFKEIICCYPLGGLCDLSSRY
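Assay system: U2OS cells stably expressing human melanocortin 4 receptor (MC4R) / Dosing: 6.5 µM / Timing: compound 30 min, challenge 1 h, detection 1 h / Measured by: Eu-cAMP/anti-cAMP TR-FRET, emission 671 nm / Replicates: singlicate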
Granule exo inh: blocks lytic granule exocytosis | AID 651702 | inhibition, % at 10 µM | actives 0.66% (n = 360,000) | TALL-104 LAMP-1 surface exposure, flow cytometry; cells stimulated with thapsigargin and PMA;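 active means inhibition above about 55%, limit read from the data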
MC4R barr agon: agonists of human melanocortin 4 receptor (MC4R) beta-arrestin | P32245 | U2OS MC4R beta-arrestin complementation, luminescence; percent of melanotan II response, DMSO zero | activation, % at 8.9 µM | actives 0.98% (n = 360,000);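 active means activation above a per-plate cutoff, the mean activation of sample wells on that plate plus 3 SD, cut at about 8% in these data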
PGE2 EP2 inh: EP2 receptor (human) inhibition; P43116; C6 glioma cells expressing human EP2, cAMP TR-FRET; cells stimulated with saturating PGE2; inhibition, % at 25 µM; actives 0.52% (n = 260,000); AID 1422;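 active means percent inhibition above 40 after rounding to a whole number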;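 further: rat C6 glioma host cells with rolipram phosphodiesterase inhibitor present; the protocol text gives 20 µM as final concentration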
EP2 mod: modulates human prostaglandin E2 receptor EP2 signaling; actives 0.83% (n = 260,000); EP2-expressing cells, cAMP HTRF FRET, PGE2 co-stimulation; induction, % at 25 µM; AID 940; P43116;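 active means compounds whose cAMP rise, as percent of the full-agonist control response, exceeds 60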;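 further: rat C6 glioma line stably carrying human EP2 under a CMV promoter; the protocol text gives 20 µM as final concentration; 100% = response of wells given 1 µM PGE2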
MC4R barr ag: human MC4R beta-arrestin agonism confirmation; U2OS MC4R beta-arrestin recruitment, luminescence; scaled DMSO 0%, Melanotan II 100%; shares compounds with MC4R barr agon; actives 31% (n = 2,400); AID 602192; activation, % at 8.9 µM;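 active means mean activation across replicates above the hit cutoff set in the earlier primary screen, cut at about 8% in these data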
MOR-DOR barr ag: OPRM1-OPRD1 heterodimer agonism counter-screen; shares compounds with MC4R barr agon; U2OS PathHunter beta-arrestin, beta-gal luminescence; percent of deltorphin B response, DMSO zero; activation, % at 9.2 µM; actives 5.8% (n = 2,400);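 active means mean activation across replicates exceeds the hit threshold derived in the earlier primary screen, cut at about 18% in these data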;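 further: 100% = deltorphin B at 0.9 µM final and 0% = DMSO alone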
* = called active by the depositor; i = inactive; · = no result given.

SMILES	T cell HTS	MC4R antagonist	Granule exo inh	MC4R barr agon	PGE2 EP2 inh	EP2 mod	MC4R barr ag	MOR-DOR barr ag
N/C(=N\c1nc2ccccc2o1)NC(=O)c1cccc(Br)c1	101	9	-2	-2	17	-5	·	·
CC(=O)c1cc2c(cc1NC(=O)CN1CCN(c3cccc(C(F)(F)F)c3)CC1)OCO2	355	3	0	16*	8	40	-2	3
COc1ccc(-c2oc3ccc(-c4ccc(OC)nc4)cc3c2C#CC2(O)CCCCC2)cc1	948	11	-8	13*	·	·	11*	4
N/C(=N\c1nc2ccccc2o1)NC(=O)c1ccccc1	279	15	-1	14*	·	8	3	5
O=C1CC(SC(=Nc2ccccc2)Nc2ccccc2)C(=O)N1c1ccc(Cl)cc1 (stereo not drawn)	258	11	4	12*	7	-10	-1	9
O=C(CSc1nnc(COc2ccc(Cl)cc2)o1)N1CCN(c2ccccc2)CC1	26	0	-3	-1	6	34	·	·
COc1ccc(-c2oc3ccc(-c4ccc5c(c4)OCO5)cc3c2C#CC2(O)CCCCC2)cc1	553	8	-3	15*	8	·	17*	4
Cc1ccc(-c2nn(-c3ccccc3)cc2/C=N/n2c(-c3ccncc3)n[nH]c2=S)cc1	370	10	8	-2	7	-11	·	·
CCOC(=O)c1ccc(NC(=O)CSc2nnc(-c3cccs3)n2CC)cc1	424	6	-1	2	4	16	·	·
COc1ccc(-c2ccc3oc(-c4ccc(OC)cc4)c(C#CCO)c3c2)cc1	629	14	-4	18*	11	·	15*	5
O=C(CNC(=S)NC(=O)c1ccc(Br)o1)c1ccccc1	194	1	-4	11*	10	2	2	6
COCCNC(=O)c1ccc(-n2c(SCc3cc(F)ccc3F)nc3ccccc3c2=O)cc1	197	7	6	12*	7	8	8.3*	4
CC(C)CCOP(=O)(c1ccc(N(C)C)cc1)C(O)c1ccccc1 (stereo not drawn)	178	3	13	1	·	·	·	·
O=C(OCc1cc(=O)n2c(n1)sc1ccccc12)c1ccc(O)cc1O	396	-3	-1	17*	6	-2	1	5
O=C(O)Cn1c(O)c(C2=c3ccccc3=NC2=O)sc1=O	334	-15	-12	-2	·	·	·	·
NS(=O)(=O)c1ccc(NC(=S)N2CCN(Cc3ccc(Cl)c(Cl)c3)CC2)cc1	111	2	2	-1	7	-27	·	·
COC(=O)C1=C(C)N(Cc2ccccc2)C(=NCC(C)C)N[C@H]1c1cccc(C(F)(F)F)c1	309	8	-3	16*	·	·	18*	23*
COc1ccc(-c2sc3ccc(N4CCOCC4)cc3c2C#Cc2ccsc2)cc1	188	5	2	-1	·	·	·	·
COc1cccc(C(=O)Nc2nnc(-c3cccs3)s2)c1	510	-3	-2	15*	21	-4	0	4
CCN1CCN(c2ccc(Cl)cc2NC(=O)c2ccc(-n3nc(C)cc3C)cc2)CC1	264	-2	-3	3	·	·	·	·
O=C(c1cccc(-c2ccc(O)cc2)c1)N1CCN(c2ccc(F)cc2)CC1	213	9	2	13*	3	-65	4	6
COc1ccccc1C(=O)N/C(N)=N/c1nc2ccccc2o1	326	5	-1	4	10	26	·	·
CC(C)Cc1ccc(S(=O)(=O)Nc2cccnc2)cc1	134	-1	-6	0	·	·	·	·
CC1CCCCC1NC(=O)NC(=O)COC(=O)c1ccc(OC(F)F)cc1 (stereo not drawn)	·	-1	-1	10*	·	·	3	9
COc1ccc(-c2cn[nH]c2-c2ccc(OCc3ccccc3F)cc2O)cc1OC	268	0	51	14*	4	-29	3	12
SMILES	T cell HTS	MC4R antagonist	Granule exo inh	MC4R barr agon	PGE2 EP2 inh	EP2 mod	MC4R barr ag	MOR-DOR barr ag
N#C/C(=C\c1cn(Cc2ccccc2)c2ccccc12)C(=O)NCc1ccco1	222	7	5	17*	9	0	1	3
C/C(=N/NC(=O)c1cccs1)c1ccc(NC(=O)COc2ccc(Cl)cc2)cc1	160	1	2	12*	5	-4	13*	7
COc1ccc(CN(C)C(=O)CCN2C(=O)c3ccccc3C2=O)c(OC)c1OC	175	12	0	0	·	·	·	·
NC(c1ccccc1)c1csc(NC(=O)NCCc2ccccc2)n1 (stereo not drawn)	·	8	4	-1	·	·	·	·
CN(C)CCOc1nc(-c2ccccc2)nc2c1oc1ccccc12	136	-1	-5	16*	10	-11	4	6
CCCNC(=O)C(Cc1ccc(Cl)cc1)NC(=O)c1ccc(-c2ccccc2)cc1 (stereo not drawn)	724	5	4	14*	·	·	2	17
CCOC(=O)/C(C#N)=C(C)/C=C1\Sc2ccccc2N1CC	196	-16	-2	18*	5	22	15*	2
CCCCN1C(=O)C2C3C=CC(C2C1=O)C1C2C(=O)N(CCCC)C(=O)C2C31 (stereo not drawn)	271	10	-2	-3	4	0	·	·
CC1CCC(C(C)C)C(OC(=O)Cn2c(-c3ccc(Cl)cc3)[n+](C)c3ccccc32)C1 (stereo not drawn)	64	-1	15	28*	2	56	8	9
CCCCn1c(=O)c(CCC(=O)OCC(=O)Nc2ccc(F)c(Cl)c2)nc2ccccc21	360	9	-2	10*	2	8	6	4
O=C1CC(SC(=Nc2ccccc2)Nc2ccccc2)C(=O)N1c1cccc(Cl)c1 (stereo not drawn)	204	17	10	0	-2	16	·	·
CC(=O)Nc1cc(-c2cccc(F)c2)cn2c(-c3ccc(F)c(Cl)c3)cnc12	·	5	7	16*	·	·	19*	3
Cn1c(COc2ccc3ccccc3c2)nnc1SCC(=O)Nc1ccccc1	·	·	·	·	9	-12	·	·
CC(=O)c1cccc(NS(=O)(=O)c2ccc(N/C=C/C(=O)c3ccc(F)cc3)cc2)c1	124	14	-5	2	8	-3	·	·
Cc1ccc(S(=O)(=O)NC2OC(=O)C(Cl)=C2Cl)cc1 (stereo not drawn)	189	2	-2	0	5	2	·	·
O=C(Cc1cccs1)Nc1nnc(SCc2cccc3ccccc23)s1	209	3	11	12*	4	23	3	3
CC(=O)Nc1cc(-c2cccc(C)c2)cn2c(-c3ccc(S(C)(=O)=O)cc3)cnc12	·	12	-12	2	·	·	·	·

Screening data as filed in PubChem.
